Calls of active or inactive are those of the source. The rule behind the calls is not given here.
Tests used:
Mus musculus [1] = test: (§1) Toxicity in sc dosed mouse; assay type: organism-based; settings: in vivo
Mus musculus [2] = test: Analgesic activity in sc dosed mouse by eddy's hot-plate method; assay type: functional
In short: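 Mice were given aqueous solutions of the oxalate salts subcutaneously. Antinociception was read by the Eddy hot-plate method, and analgesic potency was expressed as ED50 in mg/kg.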

Mus musculus [3] = test: Inhibition of morphine-induced response in mouse at 0.3 mg/kg, sc by tail-flick antagonist assay; assay type: functional; design: scale not given: the % may be the effect or the level left; settings: route subcutaneous
Mus musculus [4] = test: Inhibition of morphine-induced response in mouse at 1 mg/kg, sc by tail-flick antagonist assay; assay type: functional; design: scale not given: the % may be the effect or the level left; settings: route subcutaneous
[5] = as §1; assay type: organism-based; settings: in vivo
Mus musculus [6] = test: Inhibition of morphine-induced response in mouse at 3 mg/kg, sc by tail-flick antagonist assay; assay type: functional; design: scale not given: the % may be the effect or the level left; settings: route subcutaneous

Row | Structure (SMILES) | Activity (Mus musculus [1]) | Activity (Mus musculus [2]) | ED50 (Mus musculus [2]) [mg/kg] | further results
1 | CC(C)=CCN1CC2CC(C1)c1ccccc12.O=C(O)C(=O)O | Toxic | inactive |  | 
2 | COc1ccc2c3c1O[C@H]1[C@@H](O)C=C[C@H]4[C@@H](C2)N(C)CC[C@@]341 [CODEINE] |  |  | 5.8 | 
3 | O=C(O)C(=O)O.c1ccc(CCN2CC3CC(C2)c2ccccc23)cc1 | Non-toxic | inactive |  | 
4 | O=C(O)C(=O)O.c1ccc2c(c1)C1CC2CN(CC2CC2)C1 | Toxic | inactive |  | Activity (Mus musculus [3]): 58%
5 | CN1CC2CC(C1)c1ccccc12.O=C(O)C(=O)O | Toxic | inactive |  | 
6 | CCCN1CC2CC(C1)c1ccccc12.O=C(O)C(=O)O | Toxic | inactive |  | Activity (Mus musculus [4]): 47%
7 | c1ccc2c(c1)C1CCNCC2C1 (stereo not drawn) |  |  | 4.9 | 
8 | c1ccc2c(c1)CC1CC2CCN1 (stereo not drawn) |  |  | 10.2 | 
9 | C=CCN1CC2CC(C1)c1ccccc12.O=C(O)C(=O)O |  |  | 15.6 | LD50 [5]: 47 mg/kg; Activity (Mus musculus [6]): 56%

— ChEMBL document CHEMBL3227998, “Synthesis and pharmacological activity of 2,3,4,5,-tetrahydro-1,5-methano-1H-3-benzazepines” (J Med Chem, 1979)
